Measurements published in ChEMBL document CHEMBL4732218, “Synthesis and biological evaluation of benzhydryl-based antiplasmodial agents possessing Plasmodium falciparum chloroquine resistance transporter (PfCRT) inhibitory activity” (Eur J Med Chem, 2021).
Calls of active or inactive are those of the source. The rule behind the calls is not given here.

Tests used:
Plasmodium falciparum [1] = assay: Antimalarial activity against Plasmodium falciparum W2 by parasite lactate dehydrogenase assay; type: functional, organism-based
Plasmodium falciparum [2] = assay: Antimalarial activity against Plasmodium falciparum D10 by parasite lactate dehydrogenase assay; type: functional, organism-based
[3] = target: T1, Chloroquine resistance transporter (Plasmodium falciparum) (UniProt Q9N623); assay: Inhibition of Plasmodium falciparum Dd2 CRT expressed in Xenopus laevis oocyte assessed as inhibition of [3H]-CQ transport at 100 uM incubated for 1.5 hrs by microbeta scintillation counting method; type: cell-based
T1 sequence (whole entry): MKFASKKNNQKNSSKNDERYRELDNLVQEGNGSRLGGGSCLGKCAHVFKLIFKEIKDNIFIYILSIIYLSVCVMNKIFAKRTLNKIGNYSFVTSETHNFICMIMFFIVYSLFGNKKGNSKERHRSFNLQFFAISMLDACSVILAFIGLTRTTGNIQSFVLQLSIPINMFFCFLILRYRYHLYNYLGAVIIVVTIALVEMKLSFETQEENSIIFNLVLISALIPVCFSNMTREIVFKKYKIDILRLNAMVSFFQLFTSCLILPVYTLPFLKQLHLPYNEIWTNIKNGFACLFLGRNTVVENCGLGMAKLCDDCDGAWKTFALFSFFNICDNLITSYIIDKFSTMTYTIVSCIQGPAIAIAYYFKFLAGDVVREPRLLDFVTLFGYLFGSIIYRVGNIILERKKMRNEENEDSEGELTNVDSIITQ
Method in brief: (§1)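 Xenopus oocytes expressing PfCRT Dd2 and non-expressing oocytes, stored at 16–18 °C in OR2+ buffer (pH 7.8), assayed 3-4 days post-injection. [3H]CQ (0.25 µM) influx measured over 1.5 h at 27.5 °C in pH 5.5 medium (96 mM NaCl, 10 mM MES/Tris) with 15 µM unlabeled CQ, scintillation counting. PfCRT-mediated transport = uptake in expressing minus non-expressing oocytes.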

[4] = Cytotoxicity against mouse NIH/3T3 cells assessed as reduction in cell viability incubated for 24 hrs by neutral red dye uptake assay; type: cell-based, NIH3T3
Method in brief: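 NIH3T3 cells, 5 × 10^4/well, cultured 24 h at 37 °C, 5% CO2, then exposed 24 h to compounds in DMSO at 8–160 µM; medium alone as negative control. Viability by Neutral Red uptake (3 h at 37 °C), dye extracted in acetic acid/ethanol, absorbance 540 nm. Three experiments, six replicates per concentration.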

[5] = target: T2, Chloroquine resistance transporter (Plasmodium falciparum, UniProt Q9N623); assay: Inhibition of Plasmodium falciparum Dd2 CRT expressed in Xenopus laevis oocyte assessed as inhibition of [3H]-CQ transport incubated for 1.5 hrs by microbeta scintillation counting method; type: cell-based; method in brief: as §1
T2 sequence (Q9N623 whole entry): T1 sequence (whole entry)

Plasmodium berghei [6] = assay: Antimalarial activity against in Plasmodium berghei ANKA strain GFP-con infected in Balb/c mouse assessed as blocked of transmission activity to Anopheles stephensi by measuring reduction in […] in mosquito at 10 micromol/kg, ip treated first dose 3 days post infection and female mosquitos feed blood meal on day 4 after 1.5 hrs of dosing by direct exposure and measured on day 8 by fluorescence microscopic analysis (reference value: 357); type: functional; details: dose 10 µmol/kg; time 3 day
Method in brief: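 P. berghei ANKA GFP-con, i.p. 10^7 infected RBC into 8–10-week BALB/c mice; on day 3 mice with ~5% parasitemia and gametocytes randomised, 3 per group. Dosed i.p. 10 µmol/kg on afternoon of day 3 and again day 4, 1.5 h before 1 h feed by ~150 female An. stephensi. Day 8: fluorescent midgut oocysts counted in 20–30 mosquitoes; triplicate cages; PBS control; two-tailed t-test.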

Plasmodium berghei [7] = assay: (§2) Antimalarial activity against liver stage Plasmodium berghei PbmCherryhsp70 sporozoites infected in human HepG2 cells assessed as reduction in parasite number at 8 uM incubated for 24 hrs followed by removal of media and supplemented with fresh media and further incubated for 24 hrs by phase contrast microscopic analysis relative to control; type: functional
Method in brief: (§3)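 HepG2 cells (60000/well, seeded day before) infected 2 h with 20'000 PbmCherry_hsp70 sporozoites from An. stephensi salivary glands, then detached, pooled and treated from 2 hpi at graded concentrations with DMSO control. Medium changed 24 hpi; fixed 4% PFA at 48 hpi. Parasite number and size from mCherry signal by automated microscopy; 6 replicates; host growth checked by phase contrast; one-way ANOVA with Dunnett.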

Plasmodium berghei [8] = assay: as §2, with “size” for “number”, “2” for “8”, “analysis” for “analysis relative to control”; type: functional, organism-based; method in brief: as §3

| SMILES | IC50 (Plasmodium falciparum [1]) | IC50 (Plasmodium falciparum [2]) | inhibition [3] | CC50 at 24 h [4] | IC50 [5] | Activity (Plasmodium berghei [6]) | inhibition at 8 µM (Plasmodium berghei [7]) | inhibition (Plasmodium berghei [8]) |
| --- | --- | --- | --- | --- | --- | --- | --- | --- |
| Clc1ccc(C(Nc2ccnc3cc(Cl)ccc23)c2ccc(CN3CCCCC3)cc2)cc1 (centres undefined) | 0.069 µM | 0.065 µM | inactive | – | – | – | – | – |
| COc1cc(NC(c2ccc(CN3CCNCC3)cc2)c2cccc(Cl)c2)n2nc(C)nc2n1 (centres undefined) | 0.92 µM | 3.7 µM | 98% | < 3.5 µM | 12.5 µM | – | – | – |
| Clc1ccc2c(NC(c3ccc(CN4CCNCC4)cc3)c3cccc(OCCOc4cccc(C(Nc5ccnc6cc(Cl)ccc56)c5ccc(CN6CCNCC6)cc5)c4)c3)ccnc2c1 (centres undefined) | – | – | Active | – | – | – | – | – |
| Clc1cccc(C(Nc2ccnc3cc(Cl)ccc23)c2ccc(CN3CCCCC3)cc2)c1 (centres undefined) | 0.088 µM | 0.084 µM | inactive | – | – | – | – | – |
| Clc1ccc(C(Nc2ccnc3cc(Cl)ccc23)c2ccc(CN3CCN(Cc4ccc(C(Nc5ccnc6cc(Cl)ccc56)c5cccc(Cl)c5)cc4)CC3)cc2)cc1 (centres undefined) | 0.46 µM | 0.595 µM | Active | – | 15.6 µM | – | – | – |
| Clc1ccc(C(Nc2ccnc3cc(Cl)ccc23)c2ccc(CCN3CCCC3)cc2)cc1 (centres undefined) | 0.027 µM | 0.019 µM | inactive | – | – | – | – | – |
| COc1cc(NC(c2ccc(CN3CCCC3)cc2)c2cccc(Cl)c2)c2ncccc2c1 (centres undefined) | 3.7 µM | 4.5 µM | 65% | 28 µM | 55 µM | 491 | – | – |
| OC(c1ccc(Cl)cc1)c1ccc(CCN2CCCC2)cc1 (centres undefined) | > 15 µM | > 15 µM | 22% | – | – | – | – | – |
| OC(c1ccc(Cl)cc1)c1ccc(CN2CCNCC2)cc1 (centres undefined) | 11 µM | > 15 µM | 22% | – | – | – | – | – |
| Oc1cccc(C(Nc2ccnc3cc(Cl)ccc23)c2ccc(CN3CCNCC3)cc2)c1 (centres undefined) | 0.475 µM | 0.179 µM | inactive | – | – | – | – | – |
| COc1cc(NC(C)CCCN)c2ncccc2c1 (centres undefined) [PRIMAQUINE] | 4.4 µM | 5.7 µM | – | – | – | – | 50% | Active |
| COc1cc(NC(c2ccc(CN3CCNCC3)cc2)c2cccc(Cl)c2)c2ncccc2c1 (centres undefined) | 2.3 µM | 2.8 µM | 65% | 19 µM | 64 µM | 454 | – | – |
| COc1cccc(C(Nc2ccnc3cc(Cl)ccc23)c2ccc(CN3CCNCC3)cc2)c1 (centres undefined) | 0.075 µM | 0.04 µM | Active | – | – | – | – | – |
| Clc1cccc(C(Nc2ccnc3cc(Cl)ccc23)c2ccc(CCN3CCCC3)cc2)c1 (centres undefined) | 0.022 µM | 0.023 µM | inactive | – | – | – | – | – |
| Clc1ccc(C(c2ccc(CN3CCNCC3)cc2)c2ccnc3cc(Cl)ccc23)cc1 (centres undefined) | 2.7 µM | 3.7 µM | inactive | – | – | – | – | – |
| OC(c1ccc(Cl)cc1)(c1ccc(CN2CCNCC2)cc1)c1ccnc2cc(Cl)ccc12 (centres undefined) | 2 µM | 2 µM | inactive | – | – | – | – | – |
| O=C(c1ccc(Cl)cc1)c1ccc(CN2CCNCC2)cc1 | 8.6 µM | > 15 µM | 22% | – | – | – | – | – |
